Results: publication PMC2860721 (Journal of medicinal chemistry, 2010)
Values after ≈ are worked out from the molar mass of the structure shown.

How the values were obtained:
[1] = tested on: HIV-1NL4-3; experiment: HIV-1NL4-3 replication inhibition assay in MT-4 lymphocytes; assay type: cell-based; conditions: HIV-1NL4-3 infected MT-4 lymphocytes
In short: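 MT-4 cells infected with HIV-1 NL4-3 or NL4-3 variants at MOI 0.01. Culture supernatants collected on day 4 post-infection. Viral replication read out by p24 antigen capture ELISA.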

[2] = tested on: HIV; conditions: cited from earlier work
[3] = tested on: mock-infected MT-2 cells; experiment: Compound toxicity by XTT in mock-infected MT-2 cells; assay type: cell-based; conditions: Homo sapiens, MT2, read-out: IC50 (concentration that inhibits mock-infected cell growth by 50%)
[4] = tested on: HIV; conditions: cited from earlier work; remark: listed apart in the source

With `C=C(C)[C@@H]1CC[C@]2(C(=O)O)CC[C@]3(C)[C@H](CC[C@@H]4[C@@]5(C)CC[C@H](OC(=O)C[C@](C)(CC)C(=O)O)C(C)(C)[C@@H]5CC[C@]43C)[C@@H]12` [Compound 12a, 3β-O-(3′S-Ethylmethylsuccinyl)-betulinic acid] the antiviral activity [1] was “active”.
In the case of `CC1(C)C=C2[C@H]3CC[C@@H]4[C@@]5(C)CCC(=O)C(C)(C)[C@@H]5CC[C@@]4(C)[C@]3(C)CC[C@@]2(C(=O)O)CC1` [Compound 3, moronic acid], the “EC50 (anti-HIV activity)” value [2] is given as 0.1 µg/mL (≈ 0.22 µM).
With `C=C(C)[C@@H]1CC[C@]2(C(=O)O)CC[C@]3(C)[C@H](CC[C@@H]4[C@@]5(C)CC[C@H](OC(=O)C[C@@](C)(CC)C(=O)O)C(C)(C)[C@@H]5CC[C@]43C)[C@@H]12` [Compound 12b, 3β-O-(3′R-Ethylmethylsuccinyl)-betulinic acid] the antiviral activity [1] was “no antiviral activity”.
`C=C(C)[C@@H]1CC[C@]2(C(=O)O)CC[C@]3(C)[C@H](CC[C@@H]4[C@@]5(C)CC[C@H](OC(=O)C[C@H](C)C(=O)O)C(C)(C)[C@@H]5CC[C@]43C)[C@@H]12` [Compound 10, 3β-O-(3′S-Methylsuccinyl)-betulinic acid] gave an IC50 [3] of 32.8 µM.
In the case of `C=C(C)C1CCC2(C(=O)O)CCC3(C)C(CCC4C5(C)CCC(OC(=O)C(C)(C)CC(=O)O)C(C)(C)C5CCC43C)C12` (centres unmarked) [3-O-(2′,2′-dimethylsuccinyl) BA], the EC50 [4] is given as 2700 nM.
